Measured values of several laboratories.
Compare with care: the assays were run in different laboratories. In brackets after ≈: the same amount, converted by molar mass.

`CC(C)[C@H](N)C(=O)OCCCCCn1cnc2nc(NCc3ccc(Cl)c(Cl)c3)[nH]c(=O)c21` has an MIC of greater than 32 µg/mL (Lacticaseibacillus casei; microbial growth, agar dilution; 48 h).
With `CCCCCOc1ccc(-c2cc(-c3ccc(C(=O)N[C@H]4C[C@@H](O)[C@@H](O)NC(=O)[C@@H]5[C@@H](O)[C@@H](C)CN5C(=O)[C@H]([C@H](O)CC(N)=O)NC(=O)[C@H]([C@H](O)[C@@H](O)c5ccc(O)c(OS(=O)(=O)O)c5)NC(=O)[C@@H]5C[C@@H](O)CN5C(=O)[C@H]([C@@H](C)O)NC4=O)cc3)no2)cc1` the inhibition was 28% (Candida tropicalis; biofilm formation; 16 µg/mL).
With `COc1ccc2c(ccc3oc([N+](=O)[O-])c(C)c32)c1` the MIC90 was greater than 32 µg/mL (Mycolicibacterium smegmatis; microbial growth, resazurin; MC^2155).
`Cc1c2ccncc2c(C)c2c1[nH]c1ccccc12` has an MBC of 87.1 µM (≈ 21.5 µg/mL) (Mycolicibacterium smegmatis; microbial killing, resazurin).
`O=C1C2CC3CC(C2)CC1C3` gave an IC50 of greater than 500000 nM (Mycolicibacterium smegmatis; microbial growth; 48 h).
The MIC of `Cn1cnc2nc(NCc3ccc(Cl)c(Cl)c3)[nH]c(=O)c21` is reported as 32 µg/mL (≈ 98.7 µM) (Lacticaseibacillus casei; microbial growth, agar dilution; 48 h).
`O=[N+]([O-])c1cc2cc3ccc4oc([N+](=O)[O-])cc4c3cc2o1` has an MIC90 of 4 µg/mL (≈ 13.4 µM) (Mycolicibacterium smegmatis; microbial growth, resazurin; MC^2155).
The IC50 of `CC(C)=CCC/C(C)=C/CNCCNC1C2CC3CC(C2)CC1C3` (centres unmarked) is reported as 2400 nM (Mycolicibacterium smegmatis; microbial growth; 48 h).
